Test results from ChEMBL document CHEMBL1133571, “Extended TIP(P) analogues as precursors for labeled delta-opioid receptor ligands” (J Med Chem, 2000).
Where “and” joins values, the source holds several entries; their conditions need not be identical. Equal values may be shown once. Where a SMILES comes first, the peptide text is derived from it. [ ]: non-standard residue; d: D form. Tic = O=C(O)[C@@H]1Cc2ccccc2CN1

Columns and labels:
Mu-type opioid receptor = Mu-type opioid receptor (Homo sapiens, UniProt P35372); assay: Affinity towards human Opioid receptor mu 1 on CHO cell membranes using [3H]DAMGO displacement.
Mu-type opioid receptor, sequence (P35372 whole entry): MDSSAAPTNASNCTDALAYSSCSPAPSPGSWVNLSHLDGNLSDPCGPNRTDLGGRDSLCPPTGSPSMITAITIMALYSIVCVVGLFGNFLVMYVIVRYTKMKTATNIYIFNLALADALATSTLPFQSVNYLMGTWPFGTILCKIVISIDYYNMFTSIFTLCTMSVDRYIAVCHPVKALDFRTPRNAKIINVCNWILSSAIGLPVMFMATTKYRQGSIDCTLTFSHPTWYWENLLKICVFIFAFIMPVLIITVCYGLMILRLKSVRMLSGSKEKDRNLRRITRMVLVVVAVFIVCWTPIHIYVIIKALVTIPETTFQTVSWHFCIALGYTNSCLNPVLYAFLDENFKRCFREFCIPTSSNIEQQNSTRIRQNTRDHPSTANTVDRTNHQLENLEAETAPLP
Summary of the method: (§1)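 Membranes from CHO cells stably expressing cloned δ or µ receptors. Incubated 90 min at 22 °C with peptide concentrations up to 10 µM, 3 mM Mg2+, and peptidase inhibitors (10 µM bestatin, 30 µM captopril, 50 µM L-leucyl-L-leucine). Nonspecific binding measured with 10 µM unlabeled ligand. IC50 from nonlinear regression converted to Ki by Cheng-Prusoff (KD: [3H]DPDPE 0.5 nM, δ; [3H]DAMGO 0.644 nM, µ).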

[1] = target: Delta-type opioid receptor (Homo sapiens, UniProt P41143); assay: Affinity towards human Opioid receptor delta 1 on CHO cell membranes using [3H]DPDPE displacement.; summary of the method: as §1
Delta-type opioid receptor, sequence (P41143 whole entry): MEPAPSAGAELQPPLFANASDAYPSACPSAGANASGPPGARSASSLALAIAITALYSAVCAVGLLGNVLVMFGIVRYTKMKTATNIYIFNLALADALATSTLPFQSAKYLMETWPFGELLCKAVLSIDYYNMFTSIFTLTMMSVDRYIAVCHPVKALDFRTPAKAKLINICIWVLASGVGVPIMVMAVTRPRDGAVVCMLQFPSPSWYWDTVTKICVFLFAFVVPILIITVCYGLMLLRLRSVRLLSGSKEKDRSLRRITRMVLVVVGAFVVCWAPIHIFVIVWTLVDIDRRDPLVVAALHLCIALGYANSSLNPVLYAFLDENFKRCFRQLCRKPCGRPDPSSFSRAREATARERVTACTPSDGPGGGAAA

Row | Structure (SMILES) | Ki (Mu-type opioid receptor) | Ki [1]
1 | NC(=O)[C@@H](CC(=O)O)NC(=O)[C@H](Cc1ccccc1)NC(=O)[C@H](Cc1ccccc1)NC(=O)[C@@H]1Cc2ccccc2CN1C(=O)[C@@H](N)Cc1ccc(O)cc1 | 3280 nM | 10.3 nM
2 | NC(=O)C[C@@H](NC(=O)[C@H](Cc1ccccc1)NC(=O)[C@H](Cc1ccccc1)NC(=O)[C@@H]1Cc2ccccc2CN1C(=O)[C@@H](N)Cc1ccc(O)cc1)C(=O)O | 3200 nM | 8.1 nM
3 | NC(=O)C[C@H](NC(=O)[C@H](Cc1ccccc1)NC(=O)[C@H](Cc1ccccc1)NC(=O)[C@@H]1Cc2ccccc2CN1C(=O)[C@@H](N)Cc1ccc(O)cc1)C(=O)O | > 4500 nM | 7.1 nM
4 | NC(=O)[C@H](CC(=O)O)NC(=O)[C@H](Cc1ccccc1)NC(=O)[C@H](Cc1ccccc1)NC(=O)[C@@H]1Cc2ccccc2CN1C(=O)[C@@H](N)Cc1ccc(O)cc1 | > 4000 nM | 9.5 nM
5 | CC(=O)NCCCC[C@H](NC(=O)[C@H](Cc1ccccc1)NC(=O)[C@@H]1Cc2ccccc2CN1C(=O)[C@@H](N)Cc1ccc(O)cc1)C(=O)O | > 4500 nM | 27.8 nM
6 | NC(=O)CC[C@@H](NC(=O)[C@H](Cc1ccccc1)NC(=O)[C@@H]1Cc2ccccc2CN1C(=O)[C@@H](N)Cc1ccc(O)cc1)C(=O)O | > 4500 nM | 5 nM
7 | NC(=O)CC[C@H](NC(=O)[C@H](Cc1ccccc1)NC(=O)[C@H](Cc1ccccc1)NC(=O)[C@@H]1Cc2ccccc2CN1C(=O)[C@@H](N)Cc1ccc(O)cc1)C(=O)O | > 4500 nM | 9.7 nM
8 | NC(=O)[C@@H](CCC(=O)O)NC(=O)[C@H](Cc1ccccc1)NC(=O)[C@@H]1Cc2ccccc2CN1C(=O)[C@@H](N)Cc1ccc(O)cc1 | > 4500 nM | 34.9 nM
9 | NC(=O)CC[C@H](NC(=O)[C@H](Cc1ccccc1)NC(=O)[C@@H]1Cc2ccccc2CN1C(=O)[C@@H](N)Cc1ccc(O)cc1)C(=O)O | > 4500 nM | 37.7 nM
10 | NC(=O)[C@H](CCC(=O)O)NC(=O)[C@H](Cc1ccccc1)NC(=O)[C@H](Cc1ccccc1)NC(=O)[C@@H]1Cc2ccccc2CN1C(=O)[C@@H](N)Cc1ccc(O)cc1 | > 4500 nM | 9.9 nM
11 | NC(=O)[C@@H](CCC(=O)O)NC(=O)[C@H](Cc1ccccc1)NC(=O)[C@H](Cc1ccccc1)NC(=O)[C@@H]1Cc2ccccc2CN1C(=O)[C@@H](N)Cc1ccc(O)cc1 | 1950 nM | 7.8 nM
12 | NC(=O)[C@@H](CC(=O)O)NC(=O)[C@H](Cc1ccccc1)NC(=O)[C@@H]1Cc2ccccc2CN1C(=O)[C@@H](N)Cc1ccc(O)cc1 | > 4500 nM | 69 nM
13 | NC(=O)C[C@H](NC(=O)[C@H](Cc1ccccc1)NC(=O)[C@@H]1Cc2ccccc2CN1C(=O)[C@@H](N)Cc1ccc(O)cc1)C(=O)O | > 4500 nM | 61.1 nM
14 | CC(=O)NCCCC[C@@H](NC(=O)[C@H](Cc1ccccc1)NC(=O)[C@@H]1Cc2ccccc2CN1C(=O)[C@@H](N)Cc1ccc(O)cc1)C(=O)O | > 4500 nM | 21.6 nM
15 | NC(=O)CC[C@@H](NC(=O)[C@H](Cc1ccccc1)NC(=O)[C@H](Cc1ccccc1)NC(=O)[C@@H]1Cc2ccccc2CN1C(=O)[C@@H](N)Cc1ccc(O)cc1)C(=O)O | > 4500 nM | 5.1 nM
16 | NC(=O)[C@H](CC(=O)O)NC(=O)[C@H](Cc1ccccc1)NC(=O)[C@@H]1Cc2ccccc2CN1C(=O)[C@@H](N)Cc1ccc(O)cc1 | > 4500 nM | 21.4 nM
17 | NC(=O)[C@H](CCC(=O)O)NC(=O)[C@H](Cc1ccccc1)NC(=O)[C@@H]1Cc2ccccc2CN1C(=O)[C@@H](N)Cc1ccc(O)cc1 | 4500 nM | 19.9 nM
18 | NC(=O)C[C@@H](NC(=O)[C@H](Cc1ccccc1)NC(=O)[C@@H]1Cc2ccccc2CN1C(=O)[C@@H](N)Cc1ccc(O)cc1)C(=O)O | > 4500 nM | 13.7 nM
19 | CC(=O)NCCCC[C@@H](NC(=O)[C@H](Cc1ccccc1)NC(=O)[C@H](Cc1ccccc1)NC(=O)[C@@H]1Cc2ccccc2CN1C(=O)[C@@H](N)Cc1ccc(O)cc1)C(=O)O | > 4500 nM | 16.3 nM and 21.5 nM
20 | N[C@@H](Cc1ccc(O)cc1)C(=O)N1Cc2ccccc2C[C@H]1C(=O)N[C@@H](Cc1ccccc1)C(=O)O (H-Tyr-[Tic]-Phe-OH) | > 4500 nM | 148 nM
21 | N[C@@H](Cc1ccc(O)cc1)C(=O)N1Cc2ccccc2C[C@H]1C(=O)N[C@@H](Cc1ccccc1)C(=O)N[C@@H](Cc1ccccc1)C(=O)O (H-Y[Tic]FF-OH) | > 4500 nM | 6.1 nM and 1.22 nM
